Data from ChEMBL document CHEMBL1158464, “Structure-activity relationships and cancer-cell selective toxicity of novel inhibitors of glioma-associated oncogene homologue 1 (Gli1) mediated transcription” (J Med Chem, 2009).
Activity calls are given as the source filed them.

Experiments:
[1] = tested on: Raji; experiment: Cytotoxicity against human Raji cells at 40 uM/well after 68 hrs by alamar blue assay; format: functional, cell-based
How it was run: (§1)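 Cells plated in appropriate medium 24 h before compound. A 10 mM DMSO stock was diluted in EMEM to 160 µM (4×) and added in triplicate to a final 40 µM. Incubated 68 h at 37 °C, then Alamar Blue for 4 h at 37 °C. Fluorescence read at ex 510/em 590 nm. Viability taken relative to DMSO control wells.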

[2] = tested on: SJRH30; experiment: Cytotoxicity against human Rh30 cells at 40 uM/well after 68 hrs by alamar blue assay; format: functional, cell-based; how it was run: as §1
[3] = tested on: HepG2; experiment: Cytotoxicity against human HepG2 cells at 40 uM/well after 68 hrs by alamar blue assay; format: functional, cell-based; how it was run: as §1
[4] = molecular target: T1, Zinc finger protein GLI1 (Homo sapiens) (UniProt P08151); experiment: Inhibition of exogenously transfected human Gli1-mediated transcriptional activity in mouse C3H10T1/2 cells at 20 uM after 24 hrs by luciferase reporter gene assay; format: cell-based; conditions: C3H 10T1/2
T1 sequence (whole entry): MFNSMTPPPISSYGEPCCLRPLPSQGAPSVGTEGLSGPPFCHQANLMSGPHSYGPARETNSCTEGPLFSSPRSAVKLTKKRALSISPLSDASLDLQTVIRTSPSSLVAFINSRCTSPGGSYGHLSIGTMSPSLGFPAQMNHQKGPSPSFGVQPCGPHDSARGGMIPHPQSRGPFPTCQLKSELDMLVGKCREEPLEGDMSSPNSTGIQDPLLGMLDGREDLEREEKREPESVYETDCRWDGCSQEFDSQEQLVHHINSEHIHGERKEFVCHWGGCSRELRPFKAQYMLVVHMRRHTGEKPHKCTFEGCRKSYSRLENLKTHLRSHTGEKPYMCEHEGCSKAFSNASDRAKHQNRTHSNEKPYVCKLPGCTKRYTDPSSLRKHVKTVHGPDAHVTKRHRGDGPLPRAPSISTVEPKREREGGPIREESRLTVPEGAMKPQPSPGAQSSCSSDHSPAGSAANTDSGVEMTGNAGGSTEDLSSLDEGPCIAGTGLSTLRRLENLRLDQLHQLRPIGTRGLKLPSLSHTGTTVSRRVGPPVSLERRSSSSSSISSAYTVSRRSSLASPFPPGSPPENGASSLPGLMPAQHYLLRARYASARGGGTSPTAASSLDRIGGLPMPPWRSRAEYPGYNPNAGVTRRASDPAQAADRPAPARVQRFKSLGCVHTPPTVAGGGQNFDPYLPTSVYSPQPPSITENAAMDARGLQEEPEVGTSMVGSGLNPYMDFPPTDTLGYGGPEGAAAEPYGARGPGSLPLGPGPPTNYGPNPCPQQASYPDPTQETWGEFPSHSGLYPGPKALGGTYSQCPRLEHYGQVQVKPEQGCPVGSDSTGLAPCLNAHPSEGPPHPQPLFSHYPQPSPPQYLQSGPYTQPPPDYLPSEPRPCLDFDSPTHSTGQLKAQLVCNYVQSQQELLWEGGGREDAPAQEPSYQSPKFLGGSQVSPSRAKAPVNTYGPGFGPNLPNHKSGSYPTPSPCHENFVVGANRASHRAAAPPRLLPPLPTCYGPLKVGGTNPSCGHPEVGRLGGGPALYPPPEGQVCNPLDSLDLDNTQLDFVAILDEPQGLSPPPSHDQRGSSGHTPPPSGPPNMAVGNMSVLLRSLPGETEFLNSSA
How it was run: (§2)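 They were replated 18 h later, given compound or DMSO 6 h after plating, and exposed for 24 h at 37 °C, 5% CO2. Lysate was read by dual luciferase as firefly/Renilla, triplicate, DMSO = 0%. IC50 came from curve fitting.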

[5] = tested on: Daoy; experiment: Cytotoxicity against human DaOY cells at 40 uM/well after 68 hrs by alamar blue assay; format: functional, cell-based; how it was run: as §1
[6] = tested on: MDA-MB-231; experiment: Cytotoxicity against human MDA-MB-231 cells at 40 uM/well after 68 hrs by alamar blue assay; format: functional, cell-based; how it was run: as §1
[7] = tested on: LN-229; experiment: Cytotoxicity against human LN229 cells at 40 uM/well after 68 hrs by alamar blue assay; format: functional, cell-based; how it was run: as §1
[8] = tested on: DU-145; experiment: Cytotoxicity against human DU145 cells at 40 uM/well after 68 hrs by alamar blue assay; format: functional, cell-based; how it was run: as §1
[9] = tested on: BJ; experiment: Cytotoxicity against human TERT-immortalized human BJ cells at 40 uM/well after 68 hrs by alamar blue assay; format: cell-based; how it was run: as §1
[10] = molecular target: T1, Zinc finger protein GLI1 (Homo sapiens); experiment: Inhibition of exogenously transfected human Gli1-mediated transcriptional activity in mouse C3H10T1/2 cells at 40 uM after 24 hrs by luciferase reporter gene assay; format: cell-based; conditions: C3H 10T1/2; how it was run: as §2

C[C@H](C(=O)NCCc1ccccc1O)c1cccc(C(=O)c2ccccc2)c1
Non-toxic: Activity [9]
active: Activity [1] | Activity [2] | inhibition [4] | Activity [5] | Activity [6] | Activity [8]
inactive: Activity [3] | Activity [7]

COc1ccc(CCNC(=O)[C@@H](C)c2cccc(C(=O)c3ccccc3)c2)cc1
active: Activity [1] | Activity [2] | inhibition [4] | Activity [5] | Activity [6] | inhibition [10] | Activity [8]
inactive: Activity [3] | Activity [7]
Non-toxic: Activity [9]

C[C@H](C(=O)NCCc1ccc(Cl)cc1)c1cccc(C(=O)c2ccccc2)c1
inactive: Activity [3] | Activity [7]
active: Activity [1] | Activity [2] | inhibition [4] | Activity [5] | Activity [6] | inhibition [10] | Activity [8]
Non-toxic: Activity [9]

C[C@H](CNC(=O)NCCc1ccc(O)cc1)c1cccc(C(=O)c2ccccc2)c1
Toxic: Activity [9]
inactive: Activity [3] | Activity [7]
active: Activity [1] | Activity [2] | inhibition [4] | Activity [5] | Activity [6] | inhibition [10] | Activity [8]

CC(C)Cc1ccc(C(C)C(=O)NCCc2ccc(O)cc2)cc1 (stereo unspecified)
active: Activity [1] | Activity [2] | Activity [5] | Activity [6] | Activity [8]
inactive: Activity [3] | Activity [7]
Non-toxic: Activity [9]

O=C(Cc1ccc(Oc2ccccc2)cc1)NCCc1ccc(O)cc1
inactive: Activity [3] | Activity [7]
active: Activity [1] | Activity [2] | Activity [5] | Activity [6] | Activity [8]
Non-toxic: Activity [9]

COc1cc(CCNC(=O)[C@@H](C)c2cccc(C(=O)c3ccccc3)c2)ccc1O
inactive: Activity [3] | Activity [7]
Non-toxic: Activity [9]
active: Activity [1] | Activity [2] | inhibition [4] | Activity [5] | Activity [6] | inhibition [10] | Activity [8]

C[C@H](C(=O)NCc1ccc(O)cc1)c1cccc(C(=O)c2ccccc2)c1
Non-toxic: Activity [9]
inactive: Activity [3] | Activity [7]
active: Activity [1] | Activity [2] | inhibition [4] | Activity [5] | Activity [6] | inhibition [10] | Activity [8]

C[C@H](COC(=O)Nc1ccc(O)cc1)c1cccc(C(=O)c2ccccc2)c1
active: Activity [1] | Activity [2] | inhibition [4] | Activity [5] | Activity [6] | inhibition [10] | Activity [8]
inactive: Activity [3] | Activity [7]
Non-toxic: Activity [9]

C[C@H](CNC(=O)CCc1ccc(O)cc1)c1cccc(C(=O)c2ccccc2)c1
inactive: Activity [3] | Activity [7]
active: Activity [1] | Activity [2] | inhibition [4] | Activity [5] | Activity [6] | inhibition [10] | Activity [8]
Non-toxic: Activity [9]

COc1ccc2cc([C@H](C)C(=O)NCCc3ccc(O)cc3)ccc2c1
active: Activity [1] | Activity [2] | inhibition [4] | Activity [5] | Activity [6] | inhibition [10] | Activity [8]
inactive: Activity [3] | Activity [7]
Non-toxic: Activity [9]

COc1ccc2c(c1)c(CC(=O)NCCc1ccc(O)cc1)c(C)n2C(=O)c1ccc(Cl)cc1
Non-toxic: Activity [9]
active: Activity [1] | Activity [2] | inhibition [4] | Activity [5] | Activity [6] | inhibition [10] | Activity [8]
inactive: Activity [3] | Activity [7]

C[C@H](CNC(=O)Nc1ccc(O)cc1)c1cccc(C(=O)c2ccccc2)c1
inactive: Activity [3] | Activity [7]
Toxic: Activity [9]
active: Activity [1] | Activity [2] | inhibition [4] | Activity [5] | Activity [6] | inhibition [10] | Activity [8]

COc1ccc2[nH]cc(CC(=O)NCCc3ccc(O)cc3)c2c1
inactive: Activity [3] | Activity [7]
active: Activity [1] | Activity [2] | Activity [5] | Activity [6] | Activity [8]
Non-toxic: Activity [9]

C[C@H](C(=O)NCCc1ccc(O)cc1)c1cccc(Cc2ccccc2)c1
active: Activity [1] | Activity [2] | Activity [5] | Activity [6] | Activity [8]
inactive: Activity [3] | Activity [7]
Non-toxic: Activity [9]

C[C@H](C(=O)NCCc1ccc(O)cc1)c1cccc(C(O)c2ccccc2)c1 (stereo partly specified)
active: Activity [1] | Activity [2] | Activity [5] | Activity [6] | Activity [8]
inactive: Activity [3] | Activity [7]
Non-toxic: Activity [9]

O=C(Cc1cccc(Oc2ccccc2)c1)NCCc1ccc(O)cc1
inactive: Activity [3] | Activity [7]
active: Activity [1] | Activity [2] | Activity [5] | Activity [6] | Activity [8]
Non-toxic: Activity [9]

COc1ccc2cc([C@@H](C)C(=O)NCCc3ccc(O)cc3)ccc2c1
inactive: Activity [3] | Activity [7]
active: Activity [1] | Activity [2] | Activity [5] | Activity [6] | Activity [8]
Non-toxic: Activity [9]

CC(C(=O)NCCc1ccc(O)cc1)c1cccc(C(=O)c2ccccc2)c1 (racemic)
inactive: Activity [3] | Activity [7]
Non-toxic: Activity [9]
active: Activity [1] | Activity [2] | Activity [5] | Activity [6] | Activity [8]

O=C(Cc1ccccc1Oc1ccccc1)NCCc1ccc(O)cc1
Non-toxic: Activity [9]
active: Activity [1] | Activity [2] | Activity [5] | Activity [6] | Activity [8]
inactive: Activity [3] | Activity [7]
